What was measured:
K562 = test: Cytotoxicity against human K562 cells assessed as cell viability after 24 hrs by MTT assay; format: functional, cell-based; conditions: K562, 24 h
In short: (§1)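 Cells grown to about 50−70% confluence at 37 °C, 5% CO2, then exposed to compounds 24 h (DMSO vehicle control, cisplatin positive control). MTT (5 mg/mL stock) added for 4 h, formazan dissolved in DMSO, absorbance read at 570 nm. IC50 derived from percent viability; at least three independent experiments, mean ± SD.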

NCI-H1299 = test: Cytotoxicity against human NCI-H1299 cells assessed as cell viability after 24 hrs by MTT assay; format: functional, cell-based; conditions: NCI-H1299, 24 h; in short: as §1
[1] = Cytotoxicity against human SKOV3 cells assessed as cell viability after 24 hrs by MTT assay; format: functional, cell-based; conditions: SK-OV-3, 24 h; in short: as §1
DU-145 = test: Cytotoxicity against human DU145 cells assessed as cell viability after 24 hrs by MTT assay; format: functional, cell-based; conditions: DU-145, 24 h; in short: as §1
MDA-MB-231 = test: Cytotoxicity against human MDA-MB-231 cells assessed as cell viability after 24 hrs by MTT assay; format: functional, cell-based; conditions: MDA-MB-231, 24 h; in short: as §1
[2] = Cytotoxicity against human A172 cells assessed as cell viability after 24 hrs by MTT assay; format: functional, cell-based; conditions: A 172, 24 h; in short: as §1
[3] = Cytotoxicity against human RWPE1 cells assessed as cell viability after 24 hrs by MTT assay; format: cell-based; conditions: RWPE-1, 24 h; in short: as §1
[4] = Cytotoxicity against human SH-SY5Y cells assessed as cell viability after 24 hrs by MTT assay; format: functional, cell-based; in short: as §1
LoVo = test: Cytotoxicity against human LoVo cells assessed as cell viability after 24 hrs by MTT assay; format: functional, cell-based; in short: as §1
[5] = Cytotoxicity against human PC3 cells assessed as cell viability after 24 hrs by MTT assay; format: functional, cell-based; conditions: PC-3, 24 h; in short: as §1
LNCaP = test: Cytotoxicity against human LNCAP cells assessed as cell viability after 24 hrs by MTT assay; format: functional, cell-based; in short: as §1
[6] = Cytotoxicity against human HL60 cells assessed as cell viability after 24 hrs by MTT assay; format: functional, cell-based; conditions: HL-60, 24 h; in short: as §1
[7] = Cytotoxicity against human Saos2 cells assessed as cell viability after 24 hrs by MTT assay; format: functional, cell-based; conditions: SAOS-2, 24 h; in short: as §1
[8] = Cytotoxicity against human T24 cells assessed as cell viability after 24 hrs by MTT assay; format: functional, cell-based; conditions: T-24, 24 h; in short: as §1

Row | SMILES | IC50 (K562) | IC50 (NCI-H1299) | IC50 [1] | IC50 (DU-145) | IC50 (MDA-MB-231) | IC50 [2] | IC50 [3] | IC50 [4] | IC50 (LoVo) | IC50 [5] | IC50 (LNCaP) | IC50 [6] | IC50 [7] | IC50 [8]
1 | C=C1[C@@H]2CC[C@H]3[C@]4(C)CCC[C@](C)(C(=O)O)[C@H]4CC[C@]3(C2)[C@@H]1OC(C)=O | > 50 µM | > 50 µM | > 50 µM | > 50 µM | > 50 µM | > 50 µM | > 50 µM | > 50 µM | > 50 µM | > 50 µM | > 50 µM | > 50 µM | > 50 µM | > 50 µM
2 | C=C1[C@@H]2CC[C@@H]3[C@@](CC[C@@H]4C(C)(C)CC[C@H](O)[C@]43C)(C2)[C@@H]1O | > 50 µM | > 50 µM | > 50 µM | > 50 µM | > 50 µM | > 50 µM | > 50 µM | > 50 µM | > 50 µM | > 50 µM | > 50 µM | > 50 µM | > 50 µM | > 50 µM
3 | C=C1C(O)[C@@]23CC[C@H]4[C@@](C)(CCC[C@@]4(C)C(=O)OCCN4CCN(C)CC4)[C@@H]2CC[C@]1(O)C3 (stereo partly specified) | > 50 µM | > 50 µM | > 50 µM | > 50 µM | > 50 µM | > 50 µM | > 50 µM | > 50 µM | > 50 µM | > 50 µM | > 50 µM | > 50 µM | > 50 µM | > 50 µM
4 | C=C1C(=O)[C@@]23CC[C@@H]4C(C)(C)CCC[C@@]4(C)C2=CC[C@]1(O)C3 | 1.9 µM | 2.4 µM | 1.8 µM | 5.5 µM | 4.2 µM | 3.8 µM | 6.2 µM | 1.2 µM | 1.8 µM | 3.2 µM | 3.2 µM | 1 µM | 1.3 µM | 1.7 µM
5 | C=C1[C@@H]2CC[C@]3(O)[C@@](CC[C@@H]4C(C)(C)CCC[C@]43C)(C2)[C@@H]1O | > 50 µM | > 50 µM | > 50 µM | > 50 µM | > 50 µM | > 50 µM | > 50 µM | > 50 µM | > 50 µM | > 50 µM | > 50 µM | > 50 µM | > 50 µM | > 50 µM
6 | C=C1[C@@H]2CC(=O)[C@H]3[C@]4(C)CCCC(C)(C)[C@H]4[C@@H](O)C[C@]3(C2)[C@@H]1O | > 50 µM | > 50 µM | > 50 µM | > 50 µM | > 50 µM | > 50 µM | > 50 µM | > 50 µM | > 50 µM | > 50 µM | > 50 µM | > 50 µM | > 50 µM | > 50 µM
7 | C=C1[C@@H]2CC[C@H]3[C@]4(C)CCCC(C)(C)[C@H]4CC[C@]3(C2)[C@@H]1O | > 50 µM | > 50 µM | > 50 µM | > 50 µM | > 50 µM | > 50 µM | > 50 µM | > 50 µM | > 50 µM | > 50 µM | > 50 µM | > 50 µM | > 50 µM | > 50 µM
8 | C=C1[C@@H]2C[C@@H](O)[C@H]3[C@]4(C)CCCC(C)(C)[C@H]4CC[C@]3(C2)[C@@H]1O | > 50 µM | > 50 µM | > 50 µM | > 50 µM | > 50 µM | > 50 µM | > 50 µM | > 50 µM | > 50 µM | > 50 µM | > 50 µM | > 50 µM | > 50 µM | > 50 µM
9 | C[C@@H]1C(=O)[C@H]2C[C@]1(O)CC1=C2[C@]2(C)CCCC(C)(C)[C@H]2CC1 | > 50 µM | > 50 µM | > 50 µM | > 50 µM | > 50 µM | > 50 µM | > 50 µM | > 50 µM | > 50 µM | > 50 µM | > 50 µM | > 50 µM | > 50 µM | > 50 µM
10 | C[C@H]1C(=O)[C@@]23C[C@H](O)[C@@H]4[C@@](C)(CO)CCC[C@@]4(C)C2=CC[C@]1(O)C3 | > 50 µM | > 50 µM | > 50 µM | > 50 µM | > 50 µM | > 50 µM | > 50 µM | > 50 µM | > 50 µM | > 50 µM | > 50 µM | > 50 µM | > 50 µM | > 50 µM
11 | C=C1C[C@]23C[C@H]1CC[C@H]2[C@]1(C)CCCC(C)(C)[C@H]1C[C@H]3O | > 50 µM | > 50 µM | > 50 µM | > 50 µM | > 50 µM | > 50 µM | > 50 µM | > 50 µM | > 50 µM | > 50 µM | > 50 µM | > 50 µM | > 50 µM | > 50 µM
12 | C[C@H]1C(=O)[C@@]23CC[C@@H]4C(C)(C)CCC[C@@]4(C)C2=CC[C@]1(O)C3 | > 50 µM | > 50 µM | > 50 µM | > 50 µM | > 50 µM | > 50 µM | > 50 µM | > 50 µM | > 50 µM | > 50 µM | > 50 µM | > 50 µM | > 50 µM | > 50 µM
13 | C=C1C(=O)[C@@]23CC[C@@H]4[C@@](C)(CO)CCC[C@@]4(C)C2=CC[C@]1(O)C3 | 10.2 µM | 10.7 µM | 8.6 µM | 6.3 µM | 12.3 µM | 4.4 µM | 11.7 µM | 4.4 µM | 9 µM | 5.5 µM | 11.6 µM | 3.7 µM | 7.8 µM | 10.4 µM
14 | C=C1C(=O)[C@@]23CC[C@@H]4[C@@](C)(C=O)CCC[C@@]4(C)C2=CC[C@]1(O)C3 | 6.3 µM | 12.2 µM | 7.4 µM | 11.6 µM | 21.6 µM | 4.4 µM | 12.7 µM | 4.2 µM | 9.3 µM | 11.4 µM | 9.5 µM | 4.4 µM | 7.3 µM | 5.9 µM
15 | C[C@@H]1C(=O)[C@@]23CC[C@@H]4C(C)(C)[C@H](O)CC[C@@]4(C)[C@@H]2[C@@H](O)C[C@@H]1C3 | > 50 µM | > 50 µM | > 50 µM | > 50 µM | > 50 µM | > 50 µM | > 50 µM | > 50 µM | > 50 µM | > 50 µM | > 50 µM | > 50 µM | > 50 µM | > 50 µM
16 | C=C1C(=O)[C@@]23CC[C@@H]4[C@@](C)(CO)CCC[C@@]4(C)C2=CC[C@@H]1C3 | 13.8 µM | 14.5 µM | 22.3 µM | 31 µM | 32 µM | 20.3 µM | 39.3 µM | 9.8 µM | 11.2 µM | 21.5 µM | 16.3 µM | 4.7 µM | 14 µM | 17.7 µM
17 | C[C@H]1C(=O)[C@@]23CC[C@@H]4C(C)(C)[C@H](O)CC[C@@]4(C)[C@@H]2[C@@H](O)C[C@@H]1C3 | > 50 µM | > 50 µM | > 50 µM | > 50 µM | > 50 µM | > 50 µM | > 50 µM | > 50 µM | > 50 µM | > 50 µM | > 50 µM | > 50 µM | > 50 µM | > 50 µM
18 | C=C1C[C@@]23CC[C@H]4[C@@](C)(CCC[C@]4(C)C(=O)O)[C@@H]2CC[C@@H]1C3 | > 50 µM | > 50 µM | > 50 µM | > 50 µM | > 50 µM | > 50 µM | > 50 µM | > 50 µM | > 50 µM | > 50 µM | > 50 µM | > 50 µM | > 50 µM | > 50 µM
19 | C=C1[C@@H]2C[C@H](O)[C@H]3[C@]4(C)CCCC(C)(C)[C@H]4CC[C@]3(C2)[C@@H]1O | > 50 µM | > 50 µM | > 50 µM | > 50 µM | > 50 µM | > 50 µM | > 50 µM | > 50 µM | > 50 µM | > 50 µM | > 50 µM | > 50 µM | > 50 µM | > 50 µM

From ChEMBL document CHEMBL3425440, “ent-Kaurane Diterpenoids from Chinese Liverworts and Their Antitumor Activities through Michael Addition As Detected in Situ by a Fluorescence Probe” (J Med Chem, 2015)
